Data published in ChEMBL document CHEMBL3739311 (ACS Med Chem Lett, 2015).
pEC50, pIC50: −log10 of the molar value. ≈ marks a conversion by molar mass, not a printed value.

Tests used:
[1] = test system: Human immunodeficiency virus 1; assay: Antiviral activity against HIV-1 X4 expressing wild-type reverse transcriptase infected in human CD4+ T cells for 3 days by FACS analysis; assay type: functional, organism-based; conditions: Human immunodeficiency virus 1, X4, T-cell, 72 h
Summary of the method: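 Single-round infectivity assay using HIV strains carrying wild-type RT (WT X4); EC50 determined.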

[2] = test system: Human immunodeficiency virus 1; assay: Antiviral activity against HIV-1 X4 expressing reverse transcriptase K101P mutant infected in human CD4+ T cells for 3 days by FACS analysis; assay type: functional, organism-based; conditions: Human immunodeficiency virus 1, T-cell, 72 h
Summary of the method: (§1)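 Single-round infectivity assay against HIV strains whose RT carries the K101P, K103N or Y181C mutation, alongside a WT X4 strain; EC50 determined.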

[3] = test system: Human immunodeficiency virus 1; assay: Antiviral activity against HIV-1 X4 expressing reverse transcriptase K103N mutant infected in human CD4+ T cells for 3 days by FACS analysis; assay type: functional, organism-based; conditions: Human immunodeficiency virus 1, T-cell, 72 h; summary of the method: as §1
[4] = test system: Human immunodeficiency virus 1; assay: Antiviral activity against HIV-1 X4 expressing reverse transcriptase Y181C mutant infected in human CD4+ T cells for 3 days by FACS analysis; assay type: functional, organism-based; conditions: Human immunodeficiency virus 1, T-cell, 72 h; summary of the method: as §1
[5] = Aqueous solubility of compound; assay type: physicochemical
[6] = Cytotoxicity against human CD4-positive T cells; assay type: cell-based, T-cell
[7] = molecular target: Human immunodeficiency virus type 1 reverse transcriptase (Human immunodeficiency virus 1, UniProt Q72547); assay: Inhibition of wild-type HIV-1 reverse transcriptase by fluorescence assay
Summary of the method: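 Reverse transcription inhibition by wild-type RT enzyme, read by PicoGreen fluorescence; IC50 in nM.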

[8] = molecular target: Human immunodeficiency virus type 1 reverse transcriptase (Human immunodeficiency virus 1, UniProt Q72547, K101P); assay: Inhibition of HIV-1 reverse transcriptase K101P mutant by fluorescence assay
Summary of the method: (§2)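 PicoGreen fluorescence read-out of reverse transcription, run with both RT(WT) and RT(K101P) enzymes; IC50 determined for each enzyme. The fold-change is IC50 for RT(K101P) over IC50 for RT(WT).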

[9] = test system: Human immunodeficiency virus 1; assay: Selectivity index, ratio of IC50 for HIV-1 reverse transcriptase K101P mutant to IC50 for wild-type HIV-1 reverse transcriptase; summary of the method: as §2
[10] = test system: Human immunodeficiency virus 1; assay: Antiviral activity against HIV-1 NL4-3 expressing reverse transcriptase E138K mutant infected in MT-2 cells by MTT assay; assay type: functional, organism-based; conditions: Human immunodeficiency virus 1, NL4-3, MT2
[11] = test system: Human immunodeficiency virus 1; assay: Antiviral activity against HIV-1 NL4-3 expressing reverse transcriptase E138K/M184V mutant infected in MT-2 cells by MTT assay; assay type: functional, organism-based; conditions: Human immunodeficiency virus 1, NL4-3, MT2

SMILES	pEC50 [1]	pEC50 [2]	pEC50 [3]	pEC50 [4]	solubility [5]	CC50 [6]	pIC50 [7]	pIC50 [8]	Ratio IC50 [9]	pEC50 [10]	pEC50 [11]
N#C/C=C/c1cc(F)cc(Oc2ccc(F)cc2OCCn2ccc(=O)[nH]c2=O)c1	8.70	8.70	7.05	8.10	10.8 µg/mL (≈ 26.3 µM)	45000 nM	8.57	8.66	0.8	–	–
O=C1Nc2ccc(Cl)cc2[C@@](C#CC2CC2)(C(F)(F)F)O1 [EFAVIRENZ]	–	6.06	6.08	7.39	–	–	–	–	–	–	–
N#Cc1cc2c(Oc3ccccc3OCCn3ccc(=O)[nH]c3=O)cccn2c1	9.00	9.00	8.52	8.70	–	> 100000 nM	8.97	8.72	1.8	9.05	9.12
N#C/C=C/c1cc(Cl)cc(Oc2ccccc2OCCn2ccc(=O)[nH]c2=O)c1	8.30	8.10	7.30	7.64	–	18000 nM	8.48	8.68	0.6	8.55	8.66
Cc1cc(/C=C/C#N)cc(C)c1Nc1ccnc(Nc2ccc(C#N)cc2)n1 [RILPIVIRINE]	7.89	5.94	7.89	7.29	< 0.1 µg/mL	–	–	6.00	–	–	–
